Measurements published in ChEMBL document CHEMBL2086296, “Synthesis of novel quinoline-2-one based chalcones of potential anti-tumor activity” (Eur J Med Chem, 2012).

How the values were obtained:
NCI-H460 = assay: Cytotoxicity against human NCI-H460 cells after 24 hrs by SRB assay; type: functional; settings: NCI-H460, 24 h
How it was run: (§1)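 NCI 60-line screen. Cells in RPMI 1640 with 5% FBS and 2 mM L-glutamine, seeded at 5,000–40,000 cells/well by doubling time, then incubated 24 h at 37 °C, 5% CO2 before dosing. Time-zero plates fixed with TCA at drug addition. DMSO stocks diluted in medium with gentamicin to five concentrations, […]. Protein read by SRB staining. GI50, TGI and LC50 derived relative to control and time-zero.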

NCI-H522 = assay: Cytotoxicity against human NCI-H522 cells after 24 hrs by SRB assay; type: functional; settings: NCI-H522, 24 h; how it was run: as §1
A549 = assay: Cytotoxicity against human A549 cells after 24 hrs by SRB assay; type: functional; settings: A549, 24 h; how it was run: as §1
SF-295 = assay: Cytotoxicity against human SF295 cells after 24 hrs by SRB assay; type: functional; settings: SF-295, 24 h; how it was run: as §1
SF-539 = assay: Cytotoxicity against human SF539 cells after 24 hrs by SRB assay; type: functional; settings: SF-539, 24 h; how it was run: as §1
M14 = assay: Cytotoxicity against human M14 cells after 24 hrs by SRB assay; type: functional; settings: M14, 24 h; how it was run: as §1
SK-MEL-28 = assay: Cytotoxicity against human SK-MEL-28 cells after 24 hrs by SRB assay; type: functional; settings: SK-MEL-28, 24 h; how it was run: as §1
NCI/ADR-RES [1] = assay: (§2) Cytotoxicity against human NCI/ADR-RES cells after 24 hrs by SRB assay; type: functional; how it was run: as §1
OVCAR-8 [2] = assay: (§3) Cytotoxicity against human OVCAR8 cells after 24 hrs by SRB assay; type: functional; settings: OVCAR-8, 24 h; how it was run: as §1
ACHN [3] = assay: (§4) Cytotoxicity against human ACHN cells after 24 hrs by SRB assay; type: functional; how it was run: as §1
CAKI-1 = assay: Cytotoxicity against human CAKI-1 cells after 24 hrs by SRB assay; type: functional; settings: CAKI-1, 24 h; how it was run: as §1
TK-10 = assay: Cytotoxicity against human TK10 cells after 24 hrs by SRB assay; type: functional; settings: TK-10, 24 h
How it was run: (§5)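 NCI 60-cell screen. Cells are grown in RPMI 1640 with 5% FBS and 2 mM L-glutamine and seeded at 5,000–40,000 cells/well according to doubling time. They are preincubated 24 h at 37 °C in 5% CO2, and Tz plates are TCA-fixed at drug addition. Drug stock is in DMSO, diluted in medium with gentamicin, and tested at five concentrations (100, 10, 1.0, 0.1, […]). Protein is read by SRB staining. GI50, TGI and LC50 are derived relative to time-zero and control wells.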

MCF7 [4] = assay: (§6) Cytotoxicity against human MCF7 cells after 24 hrs by SRB assay; type: functional; settings: MCF7, 24 h; how it was run: as §1
MDA-MB-468 = assay: Cytotoxicity against human MDA-MB-468 cells after 24 hrs by SRB assay; type: functional; settings: MDA-MB-468, 24 h; how it was run: as §1
[5] = Cytotoxicity against human Hs 578T cells after 24 hrs by SRB assay; type: functional; how it was run: as §1
CCRF-CEM [6] = assay: (§7) Cytotoxicity against human CCRF-CEM cells after 24 hrs by SRB assay; type: cell-based
How it was run: (§8)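 NCI 60-cell screen. Cells grown in RPMI 1640 with 5% FBS and 2 mM L-glutamine, seeded at 5,000–40,000 cells/well, preincubated 24 h at 37 °C in 5% CO2. Drug stock in DMSO, diluted in medium with gentamicin; five final concentrations, 100, 10, 1.0, 0.1 and […]. Time-zero plates were TCA-fixed. Protein read by SRB staining; GI50, TGI and LC50 taken relative to time-zero.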

MOLT-4 = assay: Cytotoxicity against human MOLT4 cells after 24 hrs by SRB assay; type: cell-based; settings: molt-4, 24 h; how it was run: as §8
EKVX = assay: Cytotoxicity against human EKVX cells after 24 hrs by SRB assay; type: cell-based; how it was run: as §8
HCT-116 = assay: Cytotoxicity against human HCT116 cells after 24 hrs by SRB assay; type: cell-based; settings: hct-116, 24 h; how it was run: as §8
HCT-15 = assay: Cytotoxicity against human HCT15 cells after 24 hrs by SRB assay; type: cell-based; settings: hct-15, 24 h; how it was run: as §8
HT-29 = assay: Cytotoxicity against human HT-29 cells after 24 hrs by SRB assay; type: cell-based; settings: ht-29, 24 h; how it was run: as §8
HCC 2998 = assay: Cytotoxicity against human HCC2998 cells after 24 hrs by SRB assay; type: cell-based; settings: hcc 2998, 24 h; how it was run: as §8
SF-268 = assay: Cytotoxicity against human SF268 cells after 24 hrs by SRB assay; type: cell-based; settings: sf-268, 24 h; how it was run: as §8
SNB-19 = assay: Cytotoxicity against human SNB19 cells after 24 hrs by SRB assay; type: cell-based; settings: snb-19, 24 h
How it was run: (§9)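 NCI 60-cell-line screen: cells grown in RPMI 1640 with 5% FBS and 2 mM L-glutamine, seeded at 5,000–40,000 cells/well by doubling time, and preincubated 24 h at 37 °C in 5% CO2. Time-zero plates were TCA-fixed. DMSO stocks were diluted in medium with gentamicin to five concentrations (100, 10, 1.0, 0.1, […]). Protein was read by SRB, and GI50, TGI and LC50 were derived against time-zero.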

SR = assay: Cytotoxicity against human SR cells after 24 hrs by SRB assay; type: functional; how it was run: as §5
CCRF-CEM [7] = assay: as §7; type: functional; how it was run: as §1
MDA-MB-435 = assay: Cytotoxicity against human MDA-MB-435 cells after 24 hrs by SRB assay; type: cell-based; settings: mda-mb-435, 24 h; how it was run: as §8
OVCAR-3 = assay: Cytotoxicity against human OVCAR3 cells after 24 hrs by SRB assay; type: cell-based; settings: ovcar-3, 24 h; how it was run: as §8
NCI/ADR-RES [8] = assay: as §2; type: cell-based; how it was run: as §8
OVCAR-8 [9] = assay: as §3; type: cell-based; settings: ovcar-8, 24 h; how it was run: as §8
ACHN [10] = assay: as §4; type: cell-based; how it was run: as §8
SN12C = assay: Cytotoxicity against human SN12C cells after 24 hrs by SRB assay; type: cell-based; how it was run: as §9
DU-145 = assay: Cytotoxicity against human DU145 cells after 24 hrs by SRB assay; type: cell-based; settings: du-145, 24 h; how it was run: as §8
MCF7 [11] = assay: as §6; type: cell-based; settings: mcf7, 24 h; how it was run: as §8
BT-549 = assay: Cytotoxicity against human BT549 cells after 24 hrs by SRB assay; type: cell-based; settings: bt-549, 24 h; how it was run: as §8
T47D = assay: Cytotoxicity against human T47D cells after 24 hrs by SRB assay; type: cell-based; how it was run: as §9
SK-OV-3 = assay: Cytotoxicity against human SKOV3 cells after 24 hrs by SRB assay; type: functional; settings: SK-OV-3, 24 h; how it was run: as §1
786-0 [12] = assay: (§10) Cytotoxicity against human 786-0 cells after 24 hrs by SRB assay; type: functional; settings: 786-0, 24 h; how it was run: as §1
786-0 [13] = assay: as §10; type: cell-based; settings: 786-0, 24 h; how it was run: as §8

O=C(/C=C/c1cc2ccccc2[nH]c1=O)c1ccc(O)cc1
GI50 (NCI-H460): 2.39 µM
TGI (NCI-H460): 6.87 µM
GI50 (NCI-H522): 1700 nM
TGI (NCI-H522): 3.29 µM
GI50 (A549): 2730 nM
TGI (A549): 11.8 µM
GI50 (SF-295): 7.04 µM
TGI (SF-295): 44 µM
GI50 (SF-539): 2550 nM
TGI (SF-539): 8.64 µM
GI50 (M14): 2600 nM
TGI (M14): 6.57 µM
GI50 (SK-MEL-28): 5.11 µM
TGI (SK-MEL-28): 19.5 µM
GI50 (NCI/ADR-RES [1]): 2900 nM
TGI (NCI/ADR-RES [1]): > 100 µM
GI50 (OVCAR-8 [2]): 3230 nM
TGI (OVCAR-8 [2]): 21.1 µM
GI50 (ACHN [3]): 2670 nM
TGI (ACHN [3]): 8.86 µM
GI50 (CAKI-1): 4.71 µM
TGI (CAKI-1): > 100 µM
GI50 (TK-10): 3.81 µM
TGI (TK-10): 11.8 µM
GI50 (MCF7 [4]): 3490 nM
TGI (MCF7 [4]): 16.8 µM
GI50 (MDA-MB-468): 2120 nM
TGI (MDA-MB-468): 5.3 µM
GI50 [5]: 6.15 µM
TGI [5]: > 100 µM
LC50 (CCRF-CEM [6]): > 100 µM
LC50 (MOLT-4): > 100 µM
LC50 (EKVX): 55.2 µM
LC50 (HCT-116): 9.91 µM
LC50 (HCT-15): > 100 µM
LC50 (HT-29): 41.4 µM
LC50 (HCC 2998): 59.6 µM
LC50 (SF-268): > 100 µM
LC50 (SNB-19): 50.6 µM
GI50 (SR): 1660 nM
GI50 (CCRF-CEM [7]): 2380 nM
TGI (CCRF-CEM [7]): > 100 µM
LC50 (MDA-MB-435): > 100 µM
LC50 (OVCAR-3): 35 µM
LC50 (NCI/ADR-RES [8]): > 100 µM
LC50 (OVCAR-8 [9]): > 100 µM
LC50 (ACHN [10]): 34 µM
LC50 (SN12C): > 100 µM
LC50 (DU-145): 38 µM
LC50 (MCF7 [11]): 82.9 µM
LC50 (BT-549): > 100 µM
LC50 (T47D): 79.6 µM

O=C(/C=C/c1cc2ccccc2[nH]c1=O)/C=C/c1cc2ccccc2[nH]c1=O
GI50 (NCI-H460): 4.63 µM
TGI (NCI-H460): > 100 µM
GI50 (NCI-H522): 2520 nM
GI50 (A549): 764 nM
GI50 (SF-295): 2.64 µM
GI50 (SF-539): 2130 nM
TGI (SF-539): > 100 µM
GI50 (M14): 393 nM
GI50 (SK-MEL-28): 4.96 µM
TGI (SK-MEL-28): > 100 µM
GI50 (NCI/ADR-RES [1]): > 100000 nM
TGI (NCI/ADR-RES [1]): > 100 µM
GI50 (OVCAR-8 [2]): 2600 nM
TGI (OVCAR-8 [2]): > 100 µM
GI50 (SK-OV-3): 18.1 µM
TGI (SK-OV-3): > 100 µM
GI50 (ACHN [3]): 2490 nM
TGI (ACHN [3]): > 100 µM
GI50 (CAKI-1): 2.36 µM
TGI (CAKI-1): > 100 µM
GI50 (TK-10): 4.6 µM
TGI (TK-10): > 100 µM
GI50 (786-0 [12]): 2750 nM
TGI (786-0 [12]): 6.82 µM
GI50 (MCF7 [4]): 327 nM
TGI (MCF7 [4]): > 100 µM
GI50 (MDA-MB-468): 1580 nM
TGI (MDA-MB-468): 4.39 µM
LC50 (CCRF-CEM [6]): > 100 µM
LC50 (MOLT-4): > 100 µM
LC50 (EKVX): > 100 µM
LC50 (HCT-116): > 100 µM
LC50 (HCT-15): > 100 µM
LC50 (HCC 2998): 5.25 µM
LC50 (SF-268): > 100 µM
LC50 (SNB-19): > 100 µM
GI50 (SR): 1140 nM
TGI (SR): > 100 µM
GI50 (CCRF-CEM [7]): 697 nM
TGI (CCRF-CEM [7]): > 100 µM
LC50 (OVCAR-3): > 100 µM
LC50 (NCI/ADR-RES [8]): > 100 µM
LC50 (OVCAR-8 [9]): > 100 µM
LC50 (ACHN [10]): > 100 µM
LC50 (SN12C): > 100 µM
LC50 (786-0 [13]): > 100 µM
LC50 (DU-145): > 100 µM
LC50 (MCF7 [11]): > 100 µM
LC50 (BT-549): > 100 µM
LC50 (T47D): > 100 µM
